Results published in ChEMBL document CHEMBL1126568, “Nucleosides and nucleotides. 122. 2'-C-cyano-2'-deoxy-1-beta-D-arabinofuranosylcytosine and its derivatives. A new class of nucleoside with a broad antitumor spectrum” (J Med Chem, 1993).

Experiments:
[1] = Percent inhibition against human oral epidermoid carcinoma KB cells at 100 ug/mL; assay type: functional
Summary of the method: (§1)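 MTT growth assay: 2 × 10³ cells/well exposed to compound or left untreated for 72 h. MTT then added for 4 h more; formazan dissolved in DMSO and OD read at 540 nm. % inhibition = [1 − OD sample/OD control] × 100. IC₅₀ (μM) is the concentration giving 50% growth inhibition. Single-concentration inhibition measured at 100 μg/mL.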

[2] = test system: L1210; test: Percent inhibition against murine leukemia L1210 at 100 ug/mL; assay type: functional; conditions: Mus musculus; summary of the method: as §1
[3] = Tested in vitro inhibitory activity against human oral epidermoid carcinoma KB cells; assay type: functional, cell-based; summary of the method: as §1
[4] = test system: L1210; test: Tested in vitro inhibitory activity against murine leukemia L1210; assay type: functional, cell-based; conditions: Mus musculus; summary of the method: as §1
[5] = test system: PC-13; test: Tested in vitro against PC-13 human lung large cell carcinoma; assay type: functional, cell-based; summary of the method: as §1
[6] = test system: MKN-45; test: Tested in vitro against MKN-45 human stomach adenocarcinoma; assay type: functional, cell-based; conditions: MKN-45, Stomach; summary of the method: as §1
[7] = test system: KATO III stomach cancer cell line; test: Tested in vitro against KATO-III human stomach adenocarcinoma; assay type: functional, cell-based; summary of the method: as §1
[8] = test system: A-375; test: Tested in vitro against A-375 cell line human melanoma; assay type: functional, cell-based; summary of the method: as §1
[9] = test system: COLO 320; test: Tested in vitro against colo-320 human colon adenocarcinoma; assay type: functional, cell-based; conditions: COLO 320, Colon; summary of the method: as §1
[10] = test system: QG-95; test: Tested in vitro against QG-95 human squamous cell carcinoma; assay type: functional, cell-based; summary of the method: as §1
[11] = test system: PC-8; test: Tested in vitro against PC-8 human lung adenocarcinoma; assay type: functional, cell-based; summary of the method: as §1
[12] = test system: ST-KM-1; test: Tested in vitro against ST-KM human stomach adenocarcinoma; assay type: functional, cell-based; conditions: ST-KM-1, Stomach; summary of the method: as §1
[13] = test system: HT-1080; test: Tested in vitro against HT1080 cell line human fibrosarcoma; assay type: functional, cell-based; summary of the method: as §1
[14] = test system: PC-9; test: Tested in vitro against PC-9 human lung adenocarcinoma; assay type: functional, cell-based; summary of the method: as §1
[15] = test system: MCF7; test: Tested in vitro against MCF-7 human breast adenocarcinoma; assay type: functional, cell-based; summary of the method: as §1
[16] = test system: SW48; test: Tested in vitro against SW-48 human colon adenocarcinoma; assay type: functional, cell-based; summary of the method: as §1
[17] = test system: OST; test: Tested in vitro against OST human osteosarcoma; assay type: functional, cell-based; summary of the method: as §1
[18] = test system: KKLS; test: Tested in vitro against KKLS human stomach adenocarcinoma; assay type: functional, cell-based; summary of the method: as §1
[19] = test system: HOS-TE85; test: Tested in vitro against MNNG/HOS cell line human osteosarcoma; assay type: functional, cell-based; summary of the method: as §1

Compound	IC50 [3] [µM]	IC50 [4] [µM]	IC50 [5] [µM]	IC50 [6] [µM]	IC50 [7] [µM]	IC50 [8] [µM]	IC50 [9] [µM]	IC50 [10] [µM]	IC50 [11] [µM]	IC50 [12] [µM]	IC50 [13] [µM]	IC50 [14] [µM]	IC50 [15] [µM]	IC50 [16] [µM]	IC50 [17] [µM]	IC50 [18] [µM]	IC50 [19] [µM]	inhibition at 100 µg/mL [1] [%]	inhibition at 100 µg/mL [2] [%]
N#C[C@H]1C(O)[C@@H](CO)O[C@H]1n1ccc(=O)[nH]c1=O (stereo partly drawn)	–	–	–	–	–	–	–	–	–	–	–	–	–	–	–	–	–	8.4	10.2
Cc1cn([C@@H]2O[C@H](CO)C(O)[C@@H]2C#N)c(=O)[nH]c1=O (stereo partly drawn)	–	–	–	–	–	–	–	–	–	–	–	–	–	–	–	–	–	-6	6.7
CC(=O)Nc1ccn([C@@H]2O[C@H](CO)C=C2C#N)c(=O)n1	97.8	68.8	–	–	–	–	–	–	–	–	–	–	–	–	–	–	–	–	–

Further compounds by falling IC50 [4], results first:

IC50 [3] [µM]	IC50 [4] [µM]	IC50 [5] [µM]	IC50 [6] [µM]	IC50 [7] [µM]	IC50 [8] [µM]	IC50 [9] [µM]	IC50 [10] [µM]	IC50 [11] [µM]	IC50 [12] [µM]	IC50 [13] [µM]	IC50 [14] [µM]	IC50 [15] [µM]	IC50 [16] [µM]	IC50 [17] [µM]	IC50 [18] [µM]	IC50 [19] [µM]	Compound	inhibition at 100 µg/mL [1] [%]	inhibition at 100 µg/mL [2] [%]
–	261	363	376	31.6	145	150	427	> 430	350	248	> 430	299	273	235	> 430	205	N#CC1=C[C@@H](CO)O[C@H]1n1ccc(N)nc1=O	46.8	–
230	25.3	–	–	–	–	–	–	–	–	–	–	–	–	–	–	–	CC(=O)Nc1ccn([C@@H]2O[C@H](CO)[C@@H](O)[C@@H]2C#N)c(=O)n1	–	–
30.4	12.4	–	–	–	–	–	–	–	–	–	–	–	–	–	–	–	Cc1cn([C@@H]2O[C@H](CO)C=C2C#N)c(=O)[nH]c1=O	–	–
163	5.8	> 360	> 360	> 360	308	> 360	> 360	> 360	> 360	> 360	> 360	> 360	> 360	> 360	> 360	> 360	N#C[C@H]1[C@H](O)[C@@H](CO)O[C@H]1n1cnc2c(N)ncnc21	–	–
2.3	0.05	> 410	57.6	> 410	> 410	0.04	> 410	1.1	> 410	–	–	0.62	> 410	> 410	> 410	–	Nc1ccn([C@@H]2O[C@H](CO)[C@@H](O)[C@@H]2O)c(=O)n1 [CYTARABINE]	–	–
